Data set [1] deals with RNA containing a single 2 × 2 CU/UC internal loop, r(5′-GACAGCCUGCUGUC-3′). Nature of the data set: NMR spectroscopy. It is filed as binding. The settings on record: for shifts of RNA H6 and H8 proton resonances in 1D NMR: RNA with one 2×2 CU/UC internal loop; for binding to the RNA by waterLOGSY spectra: positive phase signals in the presence of RNA, 20:1 compound:RNA. In a few lines: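 1D spectra were run on 100 μM RNA in D2O with compound titrated at 0.5–2.0 molar ratios. WaterLOGSY used 300 μM compound alone or with 15 μM RNA in H2O/5% D2O, phased so non-binders give negative NOEs. All spectra at 25 °C.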

A further data set deals with IR exon 11 splicing. Type of data set: cell-based. The settings on record: DM2 patient-derived fibroblasts; for rescue of IR exon 11 splicing (percent rescue): 1 μM. An outline of the steps: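 DM2 patient-derived fibroblasts were treated at ~40% confluency in 6-well plates for 48 h. About 1 μg of total RNA was reverse transcribed. PCR ran 35 cycles (95/58/72 °C), and products were resolved on a 2% agarose gel, stained with ethidium bromide and quantified. Percent rescue = (untreated DM2 exclusion − treated exclusion)/(untreated DM2 exclusion − untreated WT exclusion) × 100.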

In a further data set the test system is r(CCUG)12–MBNL1 complex. Kind of data set: TR-FRET assay measuring disruption of a preformed r. It is filed as biochemical. The settings on record: read-out: IC50 for disrupting the r(CCUG)12–MBNL1 complex, in vitro. An outline of the steps: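 5′-Biotinylated r(CCUG)12 was folded at 60 °C for 5 min in 20 mM HEPES pH 7.5 with KCl and NaCl. It was then brought into assay buffer with 2 mM MgCl2, 2 mM CaCl2, 5 mM DTT, 0.1% BSA and 0.5% Tween-20. MBNL1-His6 was added (final 60 nM protein, 80 nM RNA) for 15 min, then varying compound concentrations for 15 min. Streptavidin-XL665 (40 nM) and anti-His6-Tb (0.44 ng/μL) were added for 30 min at room temperature. The F545/F665 ratio, with excitation at 345 nm, was fitted to a Hill equation.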
Background: Time-resolved FRET reads energy transfer from a long-lived donor to a nearby acceptor.

In a further data set the test system is MAP4K4 exon 22a splicing. Kind of data set: MAP4K4 exon 22a splicing. The settings on record: NOVA-dependent splicing event. Type of data set: cell-based.
The target in data set [2] is base-paired RNA that does not contain internal loops. Nature of the data set: Microscale thermophoresis. Type of data set: binding. The settings on record: read-out: Kd for base pair control RNA; MST. An outline of the steps: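 Cy5-labelled base-paired control RNA, GCG(CCUG)7(GCAG)5CGC, was used at 5 nM in 8 mM Na2HPO4 pH 7.0, 185 mM NaCl and 1 mM EDTA, folded at 60 °C for 5 min. It was mixed with 1:1 serial compound dilutions (0.05% Tween-20 final) and held 30 min at room temperature. MST settings: 80% power, 30 s laser-on. Kd came from a quadratic fit, averaged over two independent experiments.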
(In general: MST reads how a fluorescent partner responds to local heating, with and without ligand.)

The subject of data set [3] is CNBP intron 1. Kind of data set: CNBP intron 1 abundance by RT-qPCR in DM2 patient-derived fibroblasts. It is filed as cell-based. The settings on record: doses of 5 and 1 μM. In a few lines: (§1)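 DM2 patient-derived fibroblasts were grown in DMEM/high glucose with 20% FBS at 37 °C and 5% CO2. Cells in 6-well plates were treated in growth medium at 40% confluency for 48 h. About 1 μg of total RNA was reverse transcribed, then run in SYBR Green qPCR. Abundance was normalized to GAPDH across 2 independent experiments.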
In general terms: Real-time PCR tracks product formation cycle by cycle.

Data set [4] has as its system r(CCUG)exp–MBNL1 nuclear foci. It is filed as cell-based. The settings on record: 5 μM, DM2 patient-derived fibroblasts; untreated 7 ± 1.
The subject of data set [5] is DM2 patient-derived fibroblasts. Kind of data set: Cell viability. The settings on record: 5 μM, 48 h. Type of data set: cell-based. In a few lines: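 Cells were treated in 96-well plates for 48 h. CellTiter-Glo reagent was added, plates sat 10 min at room temperature, and luminescence was read. n = 6 replicates in one independent experiment.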
The next data set has as its system IR exon 11 inclusion. Kind of data set: IR exon 11 inclusion in wild-type fibroblasts. It is filed as cell-based. In a few lines: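 Wild-type donor fibroblasts (GM07492) were grown in MEM with 10% FBS and treated at ~40% confluency for 48 h. About 1 μg of total RNA was reverse transcribed. PCR ran 35 cycles (95 °C 30 s, 58 °C 30 s, 72 °C 1 min). Products were separated on a 2% agarose gel, stained with ethidium bromide, and percent exon 11 exclusion was quantified by densitometry.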

Data set [6] has as its system CNBP intron 1. Nature of the data set: CNBP intron 1 levels in wild-type fibroblasts. Type of data set: cell-based. In a few lines:
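Wild-type donor fibroblasts (GM07492) were grown in MEM with 10% FBS and Glutagro at 37 °C and 5% CO2. Cells were treated at 40% confluency for 48 h. About 1 μg of total RNA was reverse transcribed and run in SYBR Green qPCR. Relative abundance was normalized to GAPDH.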

For another data set, the system named is CNBP mature mRNA. Nature of the data set: CNBP mature mRNA levels by RT-qPCR in DM2 patient-derived fibroblasts. It is filed as cell-based. In a few lines:
as §1

Where two headings read alike, the source gives them in different places. Some results are limits rather than exact numbers.

Turning to `OCCCNc1nc(Nc2ccc3c(c2)OCCO3)nc2ccccc12` [compound 7, 3-((2-((2,3-dihydrobenzo[b][1,4]dioxin-6-yl)amino)quinazolin-4-yl)amino)propan-1-ol], in [1], the “shifts of RNA H6 and H8 proton resonances in 1D NMR” value (shortened to “shifts”) is recorded as “Significant shifts in resonances”; the “binding to the RNA by waterLOGSY spectra” value is listed as “bound to the RNA”. Further, the “rescue of IR exon 11 splicing (percent rescue)” value in the data set on IR exon 11 splicing (48 h) is recorded as 12 ± 5%.
Broadly, the IC50 is the concentration at which inhibition is half-maximal. As for `Cc1ccc2nc(Nc3ccc4nc(N5CCOCC5)sc4c3)nc(NCCCO)c2c1` [compound 72, 3-((6-methyl-2-((2-morpholinobenzo[d]thiazol-6-yl)amino)quinazolin-4-yl)amino)propan-1-ol], the IC50 with r(CCUG)12–MBNL1 complex is under 5 µM.
As usually defined, the Kd is the constant that tells how readily two partners part at equilibrium. `Cc1ccc2nc(Nc3ccc4nc(C)sc4c3)nc(NCCCO)c2c1` [compound 63, 3-((6-methyl-2-((2-methylbenzo[d]thiazol-6-yl)amino)quinazolin-4-yl)amino)propan-1-ol]: the “effect on MAP4K4 exon 22a splicing” value with MAP4K4 exon 22a splicing is listed as “did not affect”. Moreover, the Kd in data set [2] is over 20 µM. For the same compound, in the data set on CNBP intron 1 [3], the “abundance of CNBP intron 1” value is listed as “significantly reduced”. Besides, the “number of r(CCUG)exp–MBNL1 nuclear foci per cell” value in data set [4] stood at 5 ± 0.5. Further, in [5], the “toxicity in DM2 patient-derived fibroblasts” value (“toxicity” below) is reported as “no toxicity”. In the data set with IR exon 11 inclusion, the “effect on IR exon 11 inclusion” value is listed as “did not affect”. Further, the “effects on CNBP intron 1 levels” value with CNBP intron 1 [6] is on record as “no effects were observed”. For the same compound, the “rescue of IR exon 11 splicing (percent rescue)” value in the data set on IR exon 11 splicing (48 h) is 33 ± 5%. For the same compound, the “rescue of IR exon 11 splicing” value in the data set on IR exon 11 splicing (5 μM, 48 h) is recorded as “significantly improved IR splicing”. For the same compound, in the data set on CNBP mature mRNA, the “levels of CNBP mature mRNA” value is reported as “did not affect”. Also, in the data set with r(CCUG)12–MBNL1 complex, the IC50 was found to be 2.2 ± 0.5 µM.
Take `Cc1ccc2nc(Nc3ccc4nc(N5CCN(C)CC5)sc4c3)nc(NCCCO)c2c1` [compound 82, 3-((6-methyl-2-((2-(4-methylpiperazin-1-yl)benzo[d]thiazol-6-yl)amino)quinazolin-4-yl)amino)propan-1-ol]: the IC50 with r(CCUG)12–MBNL1 complex is under 5 µM.
For `COc1ccc(Nc2nc(NCCCO)c3ccccc3n2)cc1` [compound 3], in [1], the “shifts” value is reported as “Significant shifts in resonances”; the “binding to the RNA by waterLOGSY spectra” value is on record as “bound to the RNA”.
As for `CN(C)c1ccc(Nc2nc(NCCCO)c3ccccc3n2)cc1` [compound 4], in [1], the “shifts” value is reported as “Significant shifts in resonances”; the “binding to the RNA by waterLOGSY spectra” value was “bound to the RNA”.
Take `Cc1ccc2nc(Nc3ccc4nc(NCCN(C)C)sc4c3)nc(NCCCO)c2c1` [compound 79, 3-((2-((2-((2-(dimethylamino)ethyl)amino)benzo[d]thiazol-6-yl)amino)-6-methylquinazolin-4-yl)amino)propan-1-ol]: in [5], the “toxicity” value is recorded as “no toxicity”. Besides, in the data set with IR exon 11 splicing (any concentration studied), the “rescue of IR exon 11 splicing” value was “did not significantly rescue splicing”. Further, the IC50 in the data set with r(CCUG)12–MBNL1 complex is under 5 µM.
In the case of `Cc1ccc2nc(Nc3ccc4nc(NCC(C)C)sc4c3)nc(NCCCO)c2c1` [compound 73, 3-((2-((2-(isobutylamino)benzo[d]thiazol-6-yl)amino)-6-methylquinazolin-4-yl)amino)propan-1-ol], the IC50 in the data set on r(CCUG)12–MBNL1 complex was under 5 µM.
On the same count and under the same terms, the value for `Cc1ccc2nc(Nc3ccc4c(c3)OCCO4)nc(NCCCO)c2c1` [compound 58, 3-((2-((2,3-dihydrobenzo[b][1,4]dioxin-6-yl)amino)-6-methylquinazolin-4-yl)amino)propan-1-ol] was 12.7 ± 0.2 µM; that for `Cc1ccc2nc(Nc3ccc4nc(NCCN5CCOCC5)sc4c3)nc(NCCCO)c2c1` [compound 74, 3-((6-methyl-2-((2-((2-morpholinoethyl)amino)benzo[d]thiazol-6-yl)amino)quinazolin-4-yl)amino)propan-1-ol] was under 5 µM.
Take `Cc1ccc2nc(Nc3ccc4nc(NCC(C)(C)O)sc4c3)nc(NCCCO)c2c1` [compound 78, 3-((2-((2-((2-hydroxy-2-methylpropyl)amino)benzo[d]thiazol-6-yl)amino)-6-methylquinazolin-4-yl)amino)propan-1-ol]: in [5], the “toxicity” value is “no toxicity”. For the same compound, the “rescue of IR exon 11 splicing” value in the data set with IR exon 11 splicing (5 μM, 48 h) is recorded as “significantly improved IR splicing”. Moreover, the IC50 with r(CCUG)12–MBNL1 complex was under 5 µM.
As for `CC(=O)Nc1ccc(Nc2nc(NCC3CCCO3)c3ccccc3n2)cc1` (centres unmarked) [compound 5], in data set [1], the “shifts” value is “Significant shifts in resonances”; the “binding to the RNA by waterLOGSY spectra” value is “bound to the RNA”.
For `Cc1ccc2nc(Nc3ccc4nc(NC5CCN(Cc6ccccc6)CC5)sc4c3)nc(NCCCO)c2c1` [compound 71, 3-((2-((2-((1-benzylpiperidin-4-yl)amino)benzo[d]thiazol-6-yl)amino)-6-methylquinazolin-4-yl)amino)propan-1-ol], in the data set with r(CCUG)12–MBNL1 complex, the IC50 is under 5 µM.

Values taken from PMC8883746 (Journal of medicinal chemistry, 2021).
